Bioassay records as filed in PubChem.
Shown are actives, neighbours in structure and some others; about 1.4% of the full set was active somewhere.
DNA FID counter – counter-screen for HCV NS3 helicase inhibitors: DNA intercalator displacement; DNA fluorescent intercalator displacement, fluorescence; inhibition, % at 7.9 µM; 290,000 compounds, 0.17% hits; AID 1845; in the data active means inhibition above about 37%;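 further: 0% = vehicle and 100% = reference compound; higher means more ethidium bromide displaced from hairpin DNA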
PLC-beta3 inh – PLC-beta3 (human) inhibition, primary screen. Q01970. Purified PLC-beta3, fluorogenic substrate, fluorescence. inhibition, % at 12.2 µM. 370,000 compounds, 0.18% hits; in the data active means inhibition above about 11%;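 further: 0% = median of compound wells on plate and 100% = full blocker control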
PLC-gamma1 inh – PLC-gamma1 (human) inhibition, primary screen. P19174. 370,000 compounds, 0.84% hits. AID 720700. inhibition, % at 12.2 µM. purified PLC-gamma1, fluorogenic substrate, fluorescence; in the data active means inhibition above about 9.5%
Target sequence (P19174 whole entry, looked up): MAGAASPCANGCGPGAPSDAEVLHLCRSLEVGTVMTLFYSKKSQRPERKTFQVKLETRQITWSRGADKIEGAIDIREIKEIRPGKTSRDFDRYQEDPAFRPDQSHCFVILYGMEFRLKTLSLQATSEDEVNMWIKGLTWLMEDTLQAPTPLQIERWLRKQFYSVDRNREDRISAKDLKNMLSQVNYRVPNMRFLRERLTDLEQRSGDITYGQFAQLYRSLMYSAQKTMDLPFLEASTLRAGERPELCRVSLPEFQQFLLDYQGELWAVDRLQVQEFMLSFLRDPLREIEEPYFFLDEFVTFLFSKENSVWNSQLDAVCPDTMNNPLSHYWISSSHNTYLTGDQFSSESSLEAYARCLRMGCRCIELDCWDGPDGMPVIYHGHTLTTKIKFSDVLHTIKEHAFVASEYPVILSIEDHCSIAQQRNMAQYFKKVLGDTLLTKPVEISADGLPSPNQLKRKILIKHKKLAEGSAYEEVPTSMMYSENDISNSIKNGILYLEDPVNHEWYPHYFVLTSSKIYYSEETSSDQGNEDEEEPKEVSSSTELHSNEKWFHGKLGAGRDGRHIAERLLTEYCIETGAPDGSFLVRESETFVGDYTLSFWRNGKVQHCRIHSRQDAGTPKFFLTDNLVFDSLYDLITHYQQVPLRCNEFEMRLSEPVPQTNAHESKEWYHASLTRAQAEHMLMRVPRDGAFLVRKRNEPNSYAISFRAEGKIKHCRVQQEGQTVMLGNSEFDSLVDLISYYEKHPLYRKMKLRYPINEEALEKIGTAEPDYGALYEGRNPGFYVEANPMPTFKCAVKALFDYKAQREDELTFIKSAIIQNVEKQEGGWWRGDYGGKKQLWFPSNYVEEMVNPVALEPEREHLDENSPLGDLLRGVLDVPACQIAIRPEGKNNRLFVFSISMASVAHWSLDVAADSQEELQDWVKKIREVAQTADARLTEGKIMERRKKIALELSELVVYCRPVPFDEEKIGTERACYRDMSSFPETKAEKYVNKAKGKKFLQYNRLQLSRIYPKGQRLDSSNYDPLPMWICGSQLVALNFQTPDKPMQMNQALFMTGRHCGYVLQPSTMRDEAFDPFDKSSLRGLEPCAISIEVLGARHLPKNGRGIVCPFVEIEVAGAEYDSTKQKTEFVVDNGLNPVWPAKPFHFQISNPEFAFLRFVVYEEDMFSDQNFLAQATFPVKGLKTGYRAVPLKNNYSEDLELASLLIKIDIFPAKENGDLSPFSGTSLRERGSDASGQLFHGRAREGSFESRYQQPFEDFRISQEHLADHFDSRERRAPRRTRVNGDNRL
Tn6 DDE FP – disrupts Tn6 cyclic peptide binding to fibrin D-Dimer-E complex; P02675; Fibrin DD(E) TRITC-Tn6 fluorescence polarization displacement; inhibition, % at 8.3 µM; 370,000 compounds, 0.21% hits; AID 720509;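 active means inhibition above a per-campaign cutoff: mean of compounds within control limits plus 3 SD, cut at about 15% in these data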;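 further: 0% = median of all compound wells on the plate and 100% = blocking peptide control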
DDE Tn7 FP inh – disrupts Tn7 cyclic peptide binding to fibrin D-Dimer-E complex; P02675; FP displacement of FITC-Tn7 peptide from fibrin DD(E); 0% = median of compound wells per plate; inhibition, % at 8.3 µM; 370,000 compounds, 0.13% hits; AID 720508;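 active means inhibition above the mean of compounds falling within the control limits plus 3 SD of them, cut at about 14% in these data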;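 further: 0% = plate median of compound wells and 100% = 10 µM Aha-Tn7 peptide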
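system = human fibrin DD(E) protein | quantity = DD(E) 2 µM final | medium = Tris/NaCl/CaCl2 buffer, pH 7.8 | also added = labelled Tn7 tracer, 0.1 µM | compound dosing = single point at 8.3 µM | timing = compound with protein 10 min, then 3 h after probe, room temperature | signal = FP measurement | benchmarks = Aha-Tn7 high control | repeats = one replicate per compound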
Tn6 DDE ctr – counter-screen for inhibitors of Tn6 peptide binding to fibrin DD(E). TRITC-Tn6 fluorescence polarization displacement; 0% = median of compound wells, not DMSO. shares compounds with Tn6 DDE FP. inhibition, % at 8.3 µM. 680 compounds, 2% hits. AID 720621;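 active means inhibition above the mean of test compounds lying between the control limits plus 3 SD of those, cut at about 14% in these data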;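 further: 0% = median of compound wells and 100% = wells with Aha-Tn7 blocking peptide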
Tn6 DDE conf – DD(E)-Tn6 binding inhibition, FP confirmation; FP displacement of TRITC-Tn6 peptide from DD(E); 0% = per-plate median of test wells; 680 compounds, 10% hits; inhibition, % at 8.3 µM; shares compounds with Tn6 DDE FP; AID 720631;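 active means inhibition above the mean of compounds lying within the control limits plus 3 SD, cut at about 16% in these data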;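 further: 100% = high control wells holding a competing inhibitor peptide at 10 µM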
Starred values were filed as active, the others as inactive; i = inactive; x = no result shown; + = active, no number.

SMILES | DNA FID counter | PLC-beta3 inh | PLC-gamma1 inh | Tn6 DDE FP | DDE Tn7 FP inh | Tn6 DDE ctr | Tn6 DDE conf
CC1CCC/C(=C\Nc2ccc(O)cc2)C1=O (configuration not stated) | -25 | -22 | -19 | 17* | 4 | -7 | -10
Cc1ccc(CC2C(=O)N(c3cc(C)ccc3C)C(=O)C2C)cc1 (configuration not stated) | -26 | 1 | 1 | 2 | 5 | x | x
CCN(CC)c1ccc2cc(C(C)=O)c(=O)oc2c1 | -3 | -31 | -28 | -1 | -23 | x | x
CCN(CC)c1ccc(/C=C/c2cc(-c3ccccc3)c3ccccc3n2)cc1 | -2 | -456 | -307 | 17* | 0 | -11 | -8
O=C(Nn1c(C2CCC2)nc2ccccc2c1=O)C1CCC1 | 1 | 0 | 0 | -5 | -1 | x | x
COCCNC(=O)Cn1c(=O)n(Cc2ccc(C(=O)NCCc3ccc(OC)c(OC)c3)cc2)c(=O)c2ccccc21 | -52 | -10 | 2 | 17* | 3 | -2 | -5
O=C(COC(=O)/C=C/c1ccco1)Nc1ncc(C(F)(F)F)cc1Cl | -21 | -14 | -6 | 16* | 1 | -7 | -7
N#CCCCSc1nnc(Cc2ccc3c(c2)OCO3)o1 | -6 | 0 | 2 | 18* | -5 | 4 | -5
O=C(c1ccc(NS(=O)(=O)c2ccccc2)cc1)N1CCN(Cc2ccc3c(c2)OCO3)CC1 | -21 | 4 | 3 | 1 | 6 | x | x
COc1cccc(CN(C)CC(=O)NC(=O)NCc2ccco2)c1 | -8 | 1 | -2 | 18* | -5 | -3 | -2
Cc1ccc(Cl)cc1NC(=O)CN1C(=O)COc2ccc(S(=O)(=O)N3CCOCC3)cc21 | -22 | -8 | -1 | 16* | 6 | 1 | -3
Cc1cc2cc(CNC(=O)c3ccc(S(=O)(=O)N4CCCC4)cc3)ccc2n1C | -29 | -26 | -15 | 60* | -4 | -5 | 5
Cc1cccc(NC(=O)CN(C)S(=O)(=O)c2ccc(Cl)cc2)n1 | -7 | 4 | -2 | 0 | 10 | x | x
CCc1cc(=O)oc2c3c(cc(OCC(=O)NCCCn4ccnc4)c12)OC(C)(C)CC3 | 8 | i | i | 15* | 3 | -1 | -2
COc1cc(C(=O)NCC(=O)N/N=C/c2ccco2)cc(OC)c1OC | -2 | -10 | -1 | 27* | 6 | -6 | -13
O=C(N/N=C/c1cccnc1)C(=O)N1CCCCCC1 | -7 | -6 | -2 | 15* | 7 | -3 | -4
C=CCn1c(CC#N)nnc1N1CCOCC1 | 8 | 0 | -3 | 16* | 5 | 3 | 1
CCN1CCCC1CNC(=O)CSc1cc(=O)n(CC)c2ccccc12 (configuration not stated) | 8 | 0 | -3 | -7 | -2 | x | x
CC1N(C)c2cc(NC(=O)c3ccco3)ccc2C1(C)C (configuration not stated) | -12 | -31 | -29 | + | -20 | 2 | 5
c1coc(CNC2CCCCC2)c1 | -1 | 0 | 0 | 0 | 9 | x | x
O=C(O)CCCNc1cc(N2CCN(C(=O)c3ccco3)CC2)c2noc3c2c1C(=O)c1ccccc1-3 | -50 | -14 | -6 | 32* | -1 | -9 | 58*
O=C(CSc1nnc(SCc2cccc3ccccc23)s1)Nc1ccc(S(=O)(=O)Nc2nccs2)cc1 | x | 0 | 9 | 22* | -2 | 7 | 17*
CCC1=C(CC2NCCc3ccccc32)CC2c3cc(OC)c(OC)cc3CCN2C1 (configuration not stated) | x | -175 | -124 | 23* | 9 | 4 | 3
CC(Nc1cccc([N+](=O)[O-])c1)C(=O)Nc1ccc(S(=O)(=O)N2CCCC2)cc1 (configuration not stated) | x | -2 | 0 | -3 | -6 | x | x
CC(=O)c1ccc(NC(=S)NCCc2ccc(S(N)(=O)=O)cc2)cc1 | -4 | -8 | -3 | 15* | 4 | -8 | -12
SMILES | DNA FID counter | PLC-beta3 inh | PLC-gamma1 inh | Tn6 DDE FP | DDE Tn7 FP inh | Tn6 DDE ctr | Tn6 DDE conf
CCC(=O)Nc1ccc(NC(=O)CSc2nnc(-c3ccc(O)cc3)n2CC2CCCO2)cc1 (configuration not stated) | -10 | -2 | 1 | 20* | 1 | 1 | 1
COc1ccc(N2C(=O)C3C4C=CC(C5CC45)C3C2=O)c([N+](=O)[O-])c1 (configuration not stated) | 3 | 4 | 2 | 5 | -3 | x | x
COc1ccc(S(=O)(=O)N(C)C[C@H]2Oc3ccc(NC(=O)Nc4ccc(C(F)(F)F)cc4)cc3C(=O)N([C@H](C)CO)C[C@@H]2C)cc1 | x | 2 | 0 | 81* | 4 | 9 | 34*
Cc1csc2nc(CSc3nc4ccccc4o3)cn12 | -10 | 0 | 0 | -4 | 4 | x | x
O=C(Nc1ccc(Nc2ccccc2)cc1)C1CC1 | 1 | 2 | 7 | 7 | -10 | x | x
Cc1onc(-c2ccccc2)c1C(=O)NC(=S)NNC(=O)c1ccncc1 | -1 | -6 | -6 | 4 | 2 | x | x
O=C(Cc1ccc(Br)cc1)NCCc1ccc(Cl)cc1Cl | -14 | -9 | -2 | -2 | 3 | x | x
COC(=O)[C@]12C=CCN1[C@H](c1ccc(C(F)(F)F)cc1)c1c(c3ccccc3n1S(=O)(=O)c1ccc(C)cc1)C2 | x | -42 | -28 | 17* | -9 | 2 | 4
Nc1ccc2nc(-c3ccc(N)c(Cl)c3)[nH]c2c1 | 24 | i | i | -38 | -8 | x | x
C#CCOc1ccc2c3c(c(=O)oc2c1)CCCC3 | -15 | -38 | -30 | -8 | 11 | x | x
COc1ccc(NC(=O)c2cccc3c(Br)cccc23)cc1 | -5 | -9 | 1 | 8 | 2 | x | x
Cc1cccc(CCNC(=O)CCS(=O)(=O)c2ccc(Br)cc2)c1 | -11 | 4 | 2 | -1 | 1 | x | x
O=C(c1cc2ccccc2o1)N1CCCC1 | -1 | -6 | 1 | 17* | 2 | 2 | 4
CCOc1ccc(N(CC(=O)NC2CCCC2)C(=O)CCC(=O)Nc2nc(C)cs2)cc1 | -49 | -3 | 1 | 5 | 0 | x | x
Cc1ccc(CNC(=O)C2CCC(=O)N(CCc3ccccn3)C2)s1 (configuration not stated) | -8 | 0 | 0 | -1 | 0 | x | x
O=C(COc1ccccc1Cl)NCCNC(=O)c1ccncc1 | -4 | -9 | -2 | 4 | 6 | x | x
O=[N+]([O-])c1cccc(S(=O)(=O)Nc2ccc(S(=O)(=O)N3CCCC3)cc2)c1 | -11 | -2 | 0 | -3 | -1 | x | x
COc1cc(NC(=O)CN(C)Cc2cccc(F)c2)c(C)cc1[N+](=O)[O-] | 0 | 1 | 1 | 17* | -2 | 9 | 3
Brc1ccc(CSc2nnc(-c3cccnc3)o2)cc1 | -20 | 0 | -2 | -6 | -9 | x | x
